From ChEMBL document CHEMBL1123594, “Antiradiation compounds. 20. 1-Methylquinolinium(and pyridinium)-2-dithioacetic acid derivatives” (J Med Chem, 1987) come the findings set out here.

Broadly, the LD50 is the dose expected to kill half of the subjects tested.

Data set [1] concerns Mus musculus. Nature of the data set: Percent survival was determined over a period of 30 days after intraperitoneal administration of a dose of 2.3 mg/kg in mice. As to conditions: ip, 720 h. Type of data set: functional. The method in brief: (§1)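 Female C57 B16 mice (18-20 g), groups of 10, dosed ip in water or 10-20% aqueous ethanol (sometimes with Klucel or a Tween). Whole-body 1000-rad γ-irradiation 30 min after dosing. Survival was followed over 30 days, and animals alive beyond 30 days were counted as protected. Testing was done at Walter Reed Army Institute of Research.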

The subject of data set [2] is Mus musculus. Briefly: Percent survival was determined over a period of 30 days after intraperitoneal administration of a dose of 4.7 mg/kg in mice. The note with it: ip, 720 h. In kind it is functional. The procedure, abridged: as §1
Data set [3] relates to Mus musculus. Briefly: Percent survival was determined over a period of 30 days after intraperitoneal administration of a dose of 9.4 mg/kg in mice. In kind it is functional. The note with it: ip, 720 h. The method in brief: as §1
Data set [4] is described as follows: Toxic dose was determined after (ip) administration of a dose of 9.4 mg/kg in mice at 1000-rad-gamma-radiation for 30 mins. In kind it is toxicity, organism-based. Details: dose 9.4 mg/kg. The note with it: mouse, in vivo. The method in brief: (§2)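 Drug-toxicity deaths were counted within the radioprotection groups: 10 female C57 B16 mice, dosed by the route stated, then given whole-body 1000-rad γ-irradiation 30 min later. Deaths attributed to compound toxicity occurred before day 5 and were scored separately from the 30-day survival count.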

Data set [5] has as its system Mus musculus. Nature of the data set: Percent survival was determined over a period of 30 days after intraperitoneal administration of a dose of 18.8 mg/kg in mice. In kind it is functional. As to conditions: ip, 720 h. The procedure, abridged: as §1
Data set [6] in a line: Toxic dose was determined after (ip) administration of a dose of 18.8 mg/kg in mice at 1000-rad-gamma-radiation for 30 mins. Type of data set: toxicity, organism-based. The note with it: mouse, in vivo. Details: dose 18.8 mg/kg. The procedure, abridged: as §2
The test system of data set [7] is Mus musculus. Nature of the data set: Percent protective effect was determined in mice using 849 rads for 30 min after (ip) administration of 600 mg/kg. In kind it is functional.
Data set [8] deals with Mus musculus. Briefly: Percent protective effect was determined in mice using 849 rads for 30 min after (po) administration of 600 mg/kg. In kind it is functional.
For data set [9], the system named is Mus musculus. Nature of the data set: Percent survival was determined over a period of 30 days after intraperitoneal administration of a dose of 37.5 mg/kg in mice. In kind it is functional. As to conditions: ip, 720 h. The procedure, abridged:
as §1

The subject of data set [10] is Mus musculus. Briefly: Percent survival was determined over a period of 30 days after intraperitoneal administration of a dose of 75 mg/kg in mice. In kind it is functional. The procedure, abridged: as §1
For data set [11], the system named is Mus musculus. Nature of the data set: Percent survival was determined over a period of 30 days after oral administration of a dose of 150 mg/kg in mice. Type of data set: functional. The note with it: 720 h. The method in brief: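 Female C57 B16 mice (18-20 g), groups of 10, dosed orally. Whole-body 1000-rad γ-irradiation 30 min after dosing. Percent survival was scored over 30 days, with mice surviving beyond 30 days counted as protected.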

Data set [12] can be described thus: Toxic dose was determined after (po) administration of a dose of 300 mg/kg in mice at 1000-rad-gamma-radiation for 30 mins. In kind it is toxicity, organism-based. Also noted: dose 300 mg/kg. The note with it: mouse, in vivo. The procedure, abridged:
as §2

The nature of data set [13]: Toxic dose was determined after (ip) administration of a dose of 150 mg/kg in mice at 1000-rad-gamma-radiation for 30 mins. The note with it: mouse, in vivo. Details: dose 150 mg/kg. Type of data set: toxicity, organism-based. The procedure, abridged:
as §2

The subject of data set [14] is Mus musculus. Briefly: Percent survival was determined over a period of 30 days after intraperitoneal administration of a dose of 150 mg/kg in mice. Type of data set: functional. The note with it: ip, 720 h. The procedure, abridged: as §1
Data set [15] has as its system Mus musculus. Briefly: Percent protective effect was determined in mice using 1000 rads for 30 min after administration of 25 mg/kg. Type of data set: functional.
Data set [16] concerns Mus musculus. Nature of the data set: Percent survival was determined over a period of 30 days after intraperitoneal administration of a dose of 1200 mg/kg in mice. Type of data set: functional. The note with it: ip, 720 h. The method in brief:
as §1

For data set [17], the system named is Mus musculus. Briefly: Percent survival was determined over a period of 30 days after intraperitoneal administration of a dose of 300 mg/kg in mice. In kind it is functional. As to conditions: ip, 720 h. The method in brief:
as §1

In data set [18] the test system is Mus musculus. Nature of the data set: Percent survival was determined over a period of 30 days after intraperitoneal administration of a dose of 600 mg/kg in mice. The note with it: ip, 720 h. In kind it is functional. The procedure, abridged:
as §1

Data set [19] can be described thus: Toxic dose was determined in 10-20% ethanol by ip administration in mice. The radiation protective properties were evaluated for groups of 10 mice exposed to 849-rad-gamma-radiation 30 min after dosing. In kind it is toxicity, organism-based. As to conditions: mouse, in vivo.
A short description of data set [20]: Toxic dose was determined after (ip) administration of a dose of 1200 mg/kg in mice at 1000-rad-gamma-radiation for 30 mins. Type of data set: toxicity, organism-based. Details: dose 1200 mg/kg. As to conditions: mouse, in vivo. The procedure, abridged:
as §2

Data set [21] concerns Mus musculus. Briefly: Percent survival was determined over a period of 30 days after intraperitoneal administration of a dose of 2.4 mg/kg in mice. In kind it is functional. As to conditions: ip, 720 h. The procedure, abridged:
as §1

The test system of data set [22] is Mus musculus. Briefly: Percent survival was determined over a period of 30 days after intraperitoneal administration of a dose of 1.2 mg/kg in mice. In kind it is functional. The note with it: ip, 720 h. The procedure, abridged:
as §1

Data set [23] can be described thus: Toxic dose was determined after (ip) administration of a dose of 4.7 mg/kg in mice at 1000-rad-gamma-radiation for 30 mins. Details: dose 4.7 mg/kg. In kind it is toxicity, organism-based. As to conditions: mouse, in vivo. The method in brief: as §2

`CS/C(=C\c1ccc2ccccc2[n+]1C)N1CCN(CCCO)CC1.[I-]` gave a survival at 2.3 mg/kg with Mus musculus [1] of 0%. Moreover, the survival at 4.7 mg/kg in the data set with Mus musculus [2] worked out at 0%. For the same molecule, the survival at 9.4 mg/kg with Mus musculus [3] was 30%. In data set [4], the LD50 at 0.5 h was more than 10 mg/kg.

Take `CSC(=Cc1cccc(C)[n+]1C)SC.[I-]`: the survival at 18.8 mg/kg with Mus musculus [5] was 40%. This molecule also returned a survival at 4.7 mg/kg in the data set on Mus musculus [2] of 0%. This molecule also displayed a survival at 9.4 mg/kg with Mus musculus [3] of 0%. Besides, in data set [6], the LD50 at 0.5 h is 50 mg/kg.

On to `N#CC(C(=O)N1CCCC1)=C([S-])[S-].[K+].[K+]`, for which the figures for the Protective effect in the data set on Mus musculus [7] and in the data set on Mus musculus [8] were 80% and 30%, respectively.

In the case of `CSC(=Cc1ccc2ccccc2[n+]1C)SC.[I-]`, the survival at 37.5 mg/kg in the data set with Mus musculus [9] was 0%. In the data set on Mus musculus [10] (75 mg/kg), this molecule had a Survival of 0%. Also, the figures for the survival at 150 mg/kg with Mus musculus [11] and in the data set with Mus musculus [14] were 10% and 60%, respectively. Moreover, the values for the LD50 at 0.5 h in [12] and in [13] were more than 300 mg/kg and 300 mg/kg, respectively.

`Cc1ccc2c(ccc(CC(=S)[S-])[n+]2C)c1`: the survival at 37.5 mg/kg with Mus musculus [9] worked out at 10%. The same molecule had a survival at 75 mg/kg in the data set on Mus musculus [10] (Mus musculus, ip, 720 h) of 20%. The LD50 at 0.5 h in data set [13] came to 225 mg/kg. The molecule further came in with a survival at 150 mg/kg in the data set with Mus musculus [14] of 10%.

For `N#CC(C#N)=C([S-])[S-].[Zn+2]`, the Protective effect in the data set on Mus musculus [15] was less than 25%.

`CS/C(=C\c1cccc[n+]1C)N1CCOCC1.[I-]`: the survival at 18.8 mg/kg with Mus musculus [5] turned out to be 0%. For the same molecule, in the data set with Mus musculus [2], the survival at 4.7 mg/kg was 0%. Also, the survival at 9.4 mg/kg in the data set with Mus musculus [3] is 0%. Moreover, in data set [6], the LD50 at 0.5 h came to 50 mg/kg.

Turning to `C[n+]1c(CC(=S)[S-])cccc1CC(=S)[S-].[I-].[Na+].[Na+]`, the survival at 1200 mg/kg with Mus musculus [16] worked out at 0%. This molecule also showed a survival at 300 mg/kg with Mus musculus [17] of 0%. Besides, the survival at 600 mg/kg with Mus musculus [18] was found to be 0%. Also, the LD50 at 0.5 h in [19] and in [20] was more than 600 mg/kg each time.

On to `CS/C(=C\c1cccc[n+]1C)N1CCN(C)CC1.[I-]`, for which, in the data set with Mus musculus [5], the survival at 18.8 mg/kg worked out at 10%. The survival at 4.7 mg/kg with Mus musculus [2] was determined as 0%. The molecule further registered a survival at 9.4 mg/kg in the data set with Mus musculus [3] of 0%. This molecule also registered an LD50 at 0.5 h in [6] of 60 mg/kg.

For the molecule `COC(CN/C(=C/c1ccc2ccccc2[n+]1C)SC)OC.[I-]`, the survival at 18.8 mg/kg in the data set with Mus musculus [5] came to 30%. Further, in the data set on Mus musculus [2], the survival at 4.7 mg/kg amounted to 0%. The same molecule returned a survival at 9.4 mg/kg with Mus musculus [3] of 0%. In data set [6], this molecule showed a median lethal dose (LD50) at 0.5 h of 30 mg/kg.

On to `COc1ccc2c(ccc(C=C(SC)SC)[n+]2C)c1.[I-]`, for which, in the data set with Mus musculus [1], the survival at 2.3 mg/kg is 0%. In the data set with Mus musculus [2], this molecule gave a survival at 4.7 mg/kg of 0%. Besides, the survival at 9.4 mg/kg in the data set with Mus musculus [3] was 0%. Also, the LD50 at 0.5 h in data set [4] is 30 mg/kg.

Molecule `CS/C(=C\c1cccc[n+]1C)N1CCCCC1.[I-]` registered a survival at 2.4 mg/kg in the data set on Mus musculus [21] of 30%. In the data set on Mus musculus [2], this molecule yielded a survival at 4.7 mg/kg of 20%. Further, the survival at 9.4 mg/kg with Mus musculus [3] turned out to be 80%. The molecule further gave a median lethal dose (LD50) at 0.5 h in data set [4] of 25 mg/kg.

In the data set with Mus musculus [1], `CSC(=Cc1c2ccccc2cc[n+]1C)SC.[I-]` gave a survival at 2.3 mg/kg of 0%. The same molecule came in with a survival at 4.7 mg/kg in the data set with Mus musculus [2] of 0%. For the same molecule, the survival at 9.4 mg/kg in the data set on Mus musculus [3] stood at 20%. The same molecule yielded a 50% lethal dose (LD50) at 0.5 h in data set [4] of 15 mg/kg.

In the data set with Mus musculus [22], `CCCCCCSC(=Cc1cccc[n+]1C)SCCCCCC.[I-]` gave a survival at 1.2 mg/kg of 0%. The survival at 2.3 mg/kg in the data set on Mus musculus [1] was found to be 0%. This molecule yielded a survival at 4.7 mg/kg with Mus musculus [2] of 0%. This molecule also returned a median lethal dose (LD50) at 0.5 h in data set [23] of 5 mg/kg.

Molecule `CCSC(=Cc1cccc[n+]1C)SCC.[I-]` gave a survival at 4.7 mg/kg with Mus musculus [2] of 0%. Moreover, the survival at 9.4 mg/kg in the data set on Mus musculus [3] was found to be 20%. In addition, in [4], the median lethal dose (LD50) at 0.5 h came out at 20 mg/kg.
